36 compounds from ChEMBL document CHEMBL1250463, “N(epsilon)-Modified lysine containing inhibitors for SIRT1 and SIRT2” (Bioorg Med Chem, 2010) can be followed below.

For orientation: inhibition means the share of the control response that was lost under treatment. Read a low inhibition as a response near the control. The term IC50 denotes the concentration that inhibits the measured activity by half. The low end stands for greater potency in that assay, the high end for weaker potency in that assay.

The target of experiment [1] is T1, NAD-dependent protein deacetylase sirtuin-1 (Homo sapiens) (UniProt Q96EB6).
T1 sequence (whole entry): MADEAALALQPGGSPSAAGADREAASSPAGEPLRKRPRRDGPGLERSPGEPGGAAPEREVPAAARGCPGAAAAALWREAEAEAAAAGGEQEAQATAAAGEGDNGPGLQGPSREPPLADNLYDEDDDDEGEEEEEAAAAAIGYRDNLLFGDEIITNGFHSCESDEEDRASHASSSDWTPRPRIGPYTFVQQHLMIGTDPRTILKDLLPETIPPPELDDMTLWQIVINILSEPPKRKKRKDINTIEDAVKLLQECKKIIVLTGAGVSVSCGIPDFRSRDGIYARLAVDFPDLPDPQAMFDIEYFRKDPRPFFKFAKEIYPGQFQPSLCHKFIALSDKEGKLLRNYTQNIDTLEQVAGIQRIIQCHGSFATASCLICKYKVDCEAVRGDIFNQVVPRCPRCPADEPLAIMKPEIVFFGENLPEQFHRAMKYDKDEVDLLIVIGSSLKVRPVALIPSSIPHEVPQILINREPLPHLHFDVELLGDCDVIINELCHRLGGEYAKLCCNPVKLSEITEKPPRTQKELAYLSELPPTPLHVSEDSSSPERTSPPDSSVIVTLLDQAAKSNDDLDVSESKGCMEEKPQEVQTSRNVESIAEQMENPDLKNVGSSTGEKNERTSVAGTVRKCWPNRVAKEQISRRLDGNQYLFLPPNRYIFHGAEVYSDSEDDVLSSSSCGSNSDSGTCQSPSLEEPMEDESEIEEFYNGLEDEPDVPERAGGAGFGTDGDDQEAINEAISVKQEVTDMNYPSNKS
Nature of the experiment: Inhibition of GST-SIRT1 at 200 uM after 1 hr by Fluor de Lys fluorescence assay. Put shortly: (§1)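 Recombinant GST-SIRT1 with Fluor de Lys acetylated SIRT1 peptide substrate at 70% of its Km, plus NAD+, in HDAC assay buffer with 1 mg/ml BSA. Buffer, substrate, NAD+ and compound in DMSO (2.5 in 50 total) were preincubated 5 min at rt. Enzyme addition started the reaction, run 1 h at 37 °C. Developer plus 2 mM nicotinamide was then added for 45 min at 37 °C before fluorescence read-out.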

Experiment [2] has as its target T2, NAD-dependent protein deacetylase sirtuin-2 (Homo sapiens) (UniProt Q8IXJ6).
T2 sequence (whole entry): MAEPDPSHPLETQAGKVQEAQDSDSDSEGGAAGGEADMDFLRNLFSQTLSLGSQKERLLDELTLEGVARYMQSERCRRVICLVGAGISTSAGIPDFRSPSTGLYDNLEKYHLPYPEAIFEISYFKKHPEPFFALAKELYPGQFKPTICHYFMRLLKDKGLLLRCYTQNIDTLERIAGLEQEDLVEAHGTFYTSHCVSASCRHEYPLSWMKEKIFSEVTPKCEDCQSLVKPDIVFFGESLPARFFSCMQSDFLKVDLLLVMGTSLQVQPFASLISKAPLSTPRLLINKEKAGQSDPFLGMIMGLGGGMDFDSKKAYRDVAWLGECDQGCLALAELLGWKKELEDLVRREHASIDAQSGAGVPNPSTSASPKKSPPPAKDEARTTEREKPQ
Nature of the experiment: Inhibition of GST-SIRT2 at 200 uM after 1 hr by Fluor de Lys fluorescence assay. In short, it runs like this: (§2)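 Recombinant GST-SIRT2 with Fluor de Lys acetylated SIRT2 peptide substrate at 70% of its Km, plus NAD+, in HDAC assay buffer with 1 mg/ml BSA. Compound or DMSO was preincubated 5 min at rt with buffer, substrate and NAD+. Enzyme was added to start the reaction, run 1 h at 37 °C. Developer with 2 mM nicotinamide followed for 45 min at 37 °C, then fluorescence was read.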

For experiment [3], the target named is T3, NAD-dependent protein deacetylase sirtuin-2 (Homo sapiens, UniProt Q8IXJ6).
T3 sequence (Q8IXJ6 whole entry): T2 sequence (whole entry)
Nature of the experiment: Inhibition of GST-SIRT2 after 1 hr by Fluor de Lys fluorescence assay. In short, it runs like this:
as §2

Experiment [4] addresses T4, NAD-dependent protein deacetylase sirtuin-1 (Homo sapiens, UniProt Q96EB6).
T4 sequence (Q96EB6 whole entry): T1 sequence (whole entry)
The experiment is described as follows: Inhibition of GST-SIRT1 after 1 hr by Fluor de Lys fluorescence assay. In short, it runs like this:
as §1

With `COC(=O)[C@H](C)NC(=O)[C@H](CCCCNC(=O)OCc1ccccc1)NC(=O)[C@H](C)NC(C)=O`, the inhibition is 11% in experiment [1] and 3% in experiment [2].
As for `CNC(=O)[C@H](C)NC(=O)[C@H](CCCCNC(C)=O)NC(=O)[C@H](C)NC(C)=O`, the IC50 in experiment [3] was determined as 60 µM; in experiment [4], 88 µM. The inhibition turned out to be 66% in experiment [1] and 68% in experiment [2].
Consider `COC(=O)[C@H](C)NC(=O)[C@H](CCCCNC(=O)Cc1cccnc1)NC(=O)[C@H](C)NC(C)=O`, for which the inhibition turned out to be 10% in experiment [1] and 0% in experiment [2].
`CC(=O)N[C@@H](C)C(=O)N[C@@H](CCCCNC(=O)C=C(C)C)C(=O)N[C@@H](C)C(=O)O`: the IC50 is 77 µM in experiment [3] and 11 µM in experiment [4]. The inhibition in experiment [1] was found to be 95%; in experiment [2], 52%.
With `COC(=O)[C@H](C)NC(=O)[C@H](CCCCNC(=O)c1ccccn1)NC(=O)[C@H](C)NC(C)=O`, the inhibition in experiment [1] was found to be 4%; in experiment [2], 0%.
The matching figures for `CC(C)(C)OC(=O)NCCCC[C@H](NC(=O)OCc1ccccc1)C(=O)Nc1ccccc1`: 6% and 13%.
In the case of `COC(=O)[C@H](C)NC(=O)[C@H](CCCCNC(=O)C(C)(C)C)NC(=O)[C@H](C)NC(C)=O`, the IC50 in experiment [3] came out at 338 µM; in experiment [4], 223 µM. The inhibition in experiment [1] is 53%; in experiment [2], 52%.
In the same order, the values of `CC(=[Se])NCCCC[C@H](NC(=O)OCc1ccccc1)C(=O)Nc1ccccc1` are 2.7 µM, 1.8 µM, 98% and 99%.
For the compound `COC(=O)[C@H](C)NC(=O)[C@H](CCCCNC(=O)c1ccccc1)NC(=O)[C@H](C)NC(C)=O`, the inhibition in experiment [1] was found to be 12%; in experiment [2] it was 14%.
With `CC(=O)N[C@@H](C)C(=O)N[C@@H](CCCCNC(C)=[Se])C(=O)N[C@@H](C)C(=O)O`, the figures for the IC50 in experiment [3] and in experiment [4] were 7.2 µM and 0.37 µM, respectively. Besides, the inhibition in experiment [1] worked out at 100%; in experiment [2], 97%.
`COC(=O)NCCCC[C@H](NC(=O)[C@H](C)NC(C)=O)C(=O)N[C@@H](C)C(=O)OC`: the inhibition stood at 8% in experiment [1] and 0% in experiment [2].
Take `COC(=O)[C@H](C)NC(=O)[C@H](CCCCNC(=O)C=C(C)C)NC(=O)[C@H](C)NC(C)=O`: the IC50 in experiment [3] is 69 µM; in experiment [4], 46 µM. The inhibition came to 78% in experiment [1] and 74% in experiment [2].
Turning to `C/C=C/C(=O)NCCCC[C@H](NC(=O)[C@H](C)NC(C)=O)C(=O)N[C@@H](C)C(=O)OC`, the inhibition in experiment [1] came out at 20%; in experiment [2], 9%.
For the compound `COC(=O)[C@H](C)NC(=O)[C@H](CCCCNC(=O)CBr)NC(=O)[C@H](C)NC(C)=O`, the IC50 in experiment [4] was found to be 1770 µM. Also, the inhibition turned out to be 48% in experiment [1] and 16% in experiment [2].
In the case of `CC(=O)N[C@@H](C)C(=O)N[C@@H](CCCCNC(=O)CC(C)C)C(=O)N[C@@H](C)C(=O)O`, the IC50 is 30 µM in experiment [3] and 12 µM in experiment [4]. For the same compound, the results for the inhibition in experiment [1] and in experiment [2] were 94% and 76%, respectively.
Take `CC(=O)N[C@@H](C)C(=O)N[C@@H](CCCCNC(=O)/C=C(/C)C(F)(F)F)C(=O)N[C@@H](C)C(=O)O`: the inhibition in experiment [1] was determined as 33%; in experiment [2], 20%.
The matching figures for `CP(C)(=S)NCCCC[C@H](NC(=O)OCc1ccccc1)C(=O)Nc1ccccc1`: 10% and 27%.
On to `CNC(=O)[C@H](C)NC(=O)[C@H](CCCCNC(=O)C=C(C)C)NC(=O)[C@H](C)NC(C)=O`, for which the IC50 is 23 µM in experiment [3] and 6.1 µM in experiment [4]. The inhibition turned out to be 96% in experiment [1] and 95% in experiment [2].
Take `CNC(=O)[C@H](C)NC(=O)[C@H](CCCCNC(=O)c1ccc[nH]1)NC(=O)[C@H](C)NC(C)=O`: the inhibition in experiment [1] came to 36%; in experiment [2], 26%.
On to `COC(=O)[C@H](C)NC(=O)[C@H](CCCCNC(C)=O)NC(=O)[C@H](C)NC(C)=O`, for which the IC50 was 180 µM in experiment [3] and 268 µM in experiment [4]. Also, the results for the inhibition in experiment [1] and in experiment [2] were 39% and 57%, respectively.
In the same order, the values of `CNC(=O)[C@H](C)NC(=O)[C@H](CCCCNC(=O)C(C)(C)C)NC(=O)[C@H](C)NC(C)=O` are 66 µM, 40 µM, 82% and 77%.
For `COC(=O)[C@H](C)NC(=O)[C@H](CCCCNC(=O)c1cccnc1)NC(=O)[C@H](C)NC(C)=O`, the inhibition in experiment [1] is 9%; in experiment [2], 2%.
As for `C/C=C(\C)C(=O)NCCCC[C@H](NC(=O)[C@H](C)NC(C)=O)C(=O)N[C@@H](C)C(=O)OC`, the inhibition in experiment [1] and in experiment [2] was 39% throughout.
In the case of `CC(=O)N[C@@H](C)C(=O)N[C@@H](CCCCNC(=S)CC(C)C)C(=O)N[C@@H](C)C(=O)O`, the values for the half-maximal inhibitory concentration (IC50) in experiment [3] and in experiment [4] were 3.6 µM and 0.7 µM, respectively. For the same compound, the inhibition in experiment [1] is 100%; in experiment [2] it was 99%.
In the case of `COC(=O)[C@H](C)NC(=O)[C@H](CCCCNC(=O)N(C)C)NC(=O)[C@H](C)NC(C)=O`, the inhibition in experiment [1] stood at 24%; in experiment [2], 13%.
On to `COC(=O)[C@H](C)NC(=O)[C@H](CCCCNC(=O)CCl)NC(=O)[C@H](C)NC(C)=O`, for which the figures for the inhibition in experiment [1] and in experiment [2] were 19% and 8%, respectively.
In the same order, the values of `CNC(=O)[C@H](C)NC(=O)[C@H](CCCCNC(=O)c1ccc(N(C)C)cc1)NC(=O)[C@H](C)NC(C)=O` are 39% and 34%.
`CC(=O)N[C@@H](C)C(=O)N[C@@H](CCCCNC(C)=S)C(=O)N[C@@H](C)C(=O)O`: the values for the IC50 in experiment [3] and in experiment [4] were 9.8 µM and 0.24 µM, respectively. The inhibition came to 100% in experiment [1] and 96% in experiment [2].
In the same order, the values of `CC(=O)NCCCC[C@H](NC(=O)[C@H](C)NC(C)=O)C(=O)N[C@@H](C)C(=O)O` are 223 µM, 122 µM, 62% and 42%.
For `CNC(=O)[C@H](C)NC(=O)[C@H](CCCCNC(=O)c1cccn1C)NC(=O)[C@H](C)NC(C)=O`, the inhibition came out at 23% in experiment [1] and 41% in experiment [2].
In experiment [3], `COC(=O)[C@H](C)NC(=O)[C@H](CCCCNC(=O)C1=CCCCC1)NC(=O)[C@H](C)NC(C)=O` registered an IC50 of 129 µM. Besides, the inhibition worked out at 33% in experiment [1] and 54% in experiment [2].
Turning to `COC(=O)[C@H](C)NC(=O)[C@H](CCCCNS(=O)(=O)C(F)(F)F)NC(=O)[C@H](C)NC(C)=O`, the results for the inhibition in experiment [1] and in experiment [2] were 15% and 4%, respectively.
The matching figures for `COC(=O)[C@H](C)NC(=O)[C@H](CCCCNS(C)(=O)=O)NC(=O)[C@H](C)NC(C)=O`: 17% and 8%.
In the same order, the values of `COC(=O)[C@H](C)NC(=O)[C@H](CCCCNC(=O)Cc1ccccn1)NC(=O)[C@H](C)NC(C)=O` are 26% and 21%.
As to `COC(=O)[C@H](C)NC(=O)[C@H](CCCCNS(=O)(=O)c1ccc([N+](=O)[O-])cc1)NC(=O)[C@H](C)NC(C)=O`, the inhibition in experiment [1] came out at 0%; in experiment [2], 5%.
The matching figures for `COC(=O)[C@H](C)NC(=O)[C@H](CCCCNS(=O)(=O)c1ccc(C)cc1)NC(=O)[C@H](C)NC(C)=O`: 1% and 0%.
